From PubChem BioAssay
NPR2 activator = GC-B (human) receptor activation; 0.11% of 370,000 active; activation, % at 10 µM; P20594; HEK293-GC-B cells, CNP EC30, cGMP TR-FRET; 0% at EC30 CNP, 100% saturating CNP;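 active = activation at 10 µM reaching about 35% in either raw or pattern-adjusted values, limit read from the data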
Glyco luc inh = blocks N-linked glycosylation in D54 reporter cells; D54 ERlucT glycosylation luciferase reporter, 24 h; percent of 100 nM tunicamycin response; AID 588692; 0.23% of 360,000 active; reporter increase, % at 12.5 µM;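 active = mean luciferase reporter signal, scaled so untreated is 0 and the glycosylation-blocking control 100, at or above a set limit in every replicate; inconclusive = mean reaches the limit but not every replicate does; inactive = mean below the limit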;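 also: luciferase carries N-glycosylation sites so blocking glycosylation raises the light; 0% = median of neutral control wells and 100% = median of 100 nM tunicamycin wells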
Xi reactivation = X-chromosome reactivation activator; XiGFP mouse fibroblasts, % GFP-positive cells imaging, 3 d; cells co-treated with 5-aza-dC sensitizer; scaled so ellipticine positive control = 100%; 0.055% of 360,000 active; AID 743238; activation, % at 7.58 µM;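 active = mean normalized replicate activation at least 10% and every replicate at or above 10%; inconclusive = only one of the two criteria met; inactive = mean below 10% and not all replicates reach 10%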;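 also: 0% = median of on-plate neutral control wells and 100% = ellipticine 6 µM median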
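System: XiGFP fibroblasts, SV40-immortalized. Medium: DMEM plus 5-aza-dC sensitizer. Doses: single point. Timing: 3 d treatment, 15 min room-temperature fixation. Control set: ellipticine 6 µM.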
Vif inh = blocks HIV Vif function; HEK293T cells, Vif self-association by quenched fluorescence, imaging, 24 h; inhibition, % at 7.49 µM; 0.35% of 340,000 active; in the data active = inhibition above about 50%, passing the limit was not always enough; inconclusive = no clear call, values can overlap the other calls; inactive = below about 31%
CaV13 ICDI inh = Disruptors of the CACNA1D IQ motif to Ca2+-dependent inactivation inhibitor domain association, primary screening, Förster resonance energy transfer in intact living …. HEK cells, CFP/YFP FRET ICDI-IQ, plate reader, 10 min; percent FRET-ratio fall versus neutral wells. inhibition, % at 12.3 µM. 0.098% of 340,000 active. AID 743397;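 active = mean replicate inhibition of at least 30% and at least 1% of replicates passing that level; inconclusive = only one of the two criteria is met; inactive = neither criterion is met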;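 also: 0% = median of the neutral control wells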
NPR1 activator = GC-A (human) enzyme activation; activation, % at 10 µM; 0.14% of 370,000 active; AID 1671463; HEK293 GC-A cells, cGMP TR-FRET, EC30 ANP; 0% at EC30 ANP, 100% saturating ANP; in the data active = activation above about 40%
* hit, by the source's call; ? = inconclusive; nt = no result given. Sampled rows, rich in hits. Any-hit rate of the full collection: about 0.7%.

SMILES	NPR2 activator	Glyco luc inh	Xi reactivation	Vif inh	CaV13 ICDI inh	NPR1 activator
CCCSc1ccc2nc(NC(=O)OC)[nH]c2c1	-6.8	10.0	0.5	159.7*	-4.8	-1.5
COc1ccc(S(=O)(=O)N(C)C[C@H]2OCCCC[C@@H](C)Oc3ccc(NS(=O)(=O)c4ccc(Cl)cc4)cc3C(=O)N([C@H](C)CO)C[C@H]2C)cc1	nt	nt	0.4	nt	nt	nt
COCC#Cc1cnc2c(c1)C(=O)N([C@H](C)CO)C[C@H](C)[C@@H](CN(C)C(=O)NC1CCCC1)O2	nt	nt	0.2	nt	nt	nt
CCCN1C(=O)/C(=C/c2ccc(N3CCCC3)c(C)c2)NC1=S	10.0	-5.1	nt	147.1*	-15.8	7.4
O=C1Nc2ccccc2C(O)(C(=O)N2CCCCC2)N1c1ccccc1 (stereo not drawn)	-1.2	-0.5	nt	-2.2	nt	-0.2
CO[C@H]1CC[C@H]2CCOc3ccc(C#N)cc3C(=O)N(C)C[C@@H](OC)[C@@H](C)C(=O)N(C)C[C@H]1O2	nt	nt	0.0	nt	nt	nt
COc1ccc(C2c3[nH]c4ccccc4c3C[C@H]3C(=O)N(c4ccccc4C(=O)N4CCC(C(=O)O)CC4)C(=O)N23)cc1 (stereo partly drawn)	13.5	1.7	nt	16.7	nt	7.0
CCS(=O)(=O)N1[C@H](CO)[C@@H](c2ccccc2)C12CN(C(=O)C1CC1)C2	nt	nt	0.1	nt	nt	nt
CCCNC(=O)c1cc(C2CCCN(S(=O)(=O)c3cccc4cccnc34)C2)on1 (stereo not drawn)	3.1	0.1	0.1	72.5*	-6.3	-3.6
O=C(Nc1ccc2nc(-c3ccccc3)[nH]c2c1)c1ccco1	19.6	4.2	nt	-1.8	nt	24.0
CC(=O)N1CCC(=NNC(=O)c2cc3ccccc3cc2O)CC1	-6.8	-0.6	0.0	50.5*	-5.5	-0.4
CN(C)S(=O)(=O)c1ccc(N2CCCC2)c(C(=O)Nc2ccc(C(N)=O)cc2)c1	12.5	0.5	0.1	nt	-7.1	9.3
Cc1ccc(CC(NC(=O)c2ccccc2)C(=O)NC(Cc2ccccc2)C(=O)O)cc1 (stereo not drawn)	1.0	3.5	0.8	-7.0	1.5	-2.9
O=C(/C=C(\c1ccccc1)n1cncn1)c1ccccc1	1.4	4.8	0.4	-0.2	-3.2	6.1
Fc1ccccc1-c1ccc(/C=N/Nc2nc3ccccc3[nH]2)o1	-4.5	-4.2	-0.1	7.5	54.2*	1.3
Cc1cccc(NC(=O)CNC(=O)Cn2ncc(Cl)c(Cl)c2=O)c1C	nt	8.3	nt	56.8*	nt	nt
O=C(/C=C/c1ccc([N+](=O)[O-])cc1)/C=C/c1ccco1	-3.1	30.9*	0.2	-23.3	-10.3	-1.3
C[C@@H]1CN([C@@H](C)CO)C(=O)c2cc(NC(=O)NC3CCCCC3)ccc2O[C@@H](C)CCCCO[C@@H]1CN(C)C(=O)CCCN(C)C	nt	nt	-0.6	nt	nt	nt
Cc1csc(NC(=O)c2ccc(COc3ccc(Cl)c(Cl)c3)o2)n1	-2.0	nt	nt	nt	nt	24.5
CCOc1ccc(-n2c(SCC(=O)Nc3cc(C)on3)nc3c([nH]c4ccccc43)c2=O)cc1	3.8	-0.8	0.0	2.1	-5.7	71.5*
CCCN1[C@@H]2c3ccc(-c4ccncc4)c(=O)n3C[C@@H]2[C@@H](CO)[C@@H]1C(=O)N1CCOCC1	nt	nt	0.1	nt	nt	nt
O=C1ON=C(c2ccccc2)/C1=C/c1ccco1	35.4*	6.2	-0.1	3.5	-6.6	35.9
C[C@@H]1CN([C@@H](C)CO)C(=O)c2cc(NS(=O)(=O)c3cn(C)cn3)ccc2O[C@@H](C)CCCCO[C@H]1CN(C)Cc1ccc(C(=O)O)cc1	nt	nt	0.1	nt	nt	nt
CCN1[C@H](C(=O)NCc2cccc(OC)c2)[C@@H](CO)[C@@H]2Cn3c(ccc(C4=CCCC4)c3=O)[C@@H]21	nt	nt	0.2	nt	nt	nt
Cn1c(=O)cc(OCCCC(=O)NC2CCCC2)c2ccccc21	-0.6	44.6*	nt	18.2	nt	-4.3
O=C(C[C@@H]1C[C@@H]2c3cc(NC(=O)Nc4ccccc4)ccc3O[C@@H]2[C@H](CO)O1)NCc1ccncc1	nt	nt	0.4	nt	nt	nt
O=C(CSc1nnc(CNc2ccc(F)cc2)o1)c1ccccc1	3.4	0.6	0.0	62.2*	-2.6	-2.4
C=CC(=O)N1C/C(=C/c2ccc(F)cc2)C(=O)/C(=C\c2ccc(F)cc2)C1	5.6	-18.1	0.8	143.2*	-5.8	9.2
